Measured values: the array DNA melting data of Ke et al. (doi:10.1101/2024.01.08.574731)

Experiments:
[1] = folding enthalpy; higher = less favourable; fluorescence melt of hairpins on a sequencing array, two-state fit; conditions: sodium 0.088 M
Procedure, shortened: (§1)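 On a sequenced MiSeq flow cell, library hairpins with annealed Cy3 and quencher oligos were imaged for Cy3 fluorescence in 2.5 °C steps up to 60 °C, in 50 mM Na-HEPES pH 8.0, 25 mM NaCl. Normalisation used pre-quench Cy3 and control constructs. Bootstrapped two-state fits gave melting temperature and folding enthalpy, combined by inverse variance across four replicates and with fitted temperatures raised by 9.35 °C to match UV melts.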

[2] = melting temperature; fluorescence melt of hairpins on a sequencing array, two-state fit, raised by 9.35 °C to match UV melts; conditions: sodium 0.088 M
Procedure, shortened: as §1

**Q.** Which folding enthalpy [1] does the source give for CGCCCGGAAACGGAAGCG ((((((....)))..))) here?
**A.** -30.8 kcal/mol

**Q.** What about the Tm [2] of the same sequence?
**A.** 49.3 °C

**Q.** With GGTTGTGGAAACACAGTC (..((((....))))..) as the sequence, how does the folding enthalpy [1] read?
**A.** -13.2 kcal/mol

**Q.** What about the Tm [2] of the same sequence?
**A.** 29.1 °C

**Q.** What does the source list for GACTGCGGAAACGCAATC ((.((((....)))).))?
**A.** folding enthalpy [1]: -15.4 kcal/mol; Tm [2]: 38 °C

**Q.** For GTGAATGGAAACATCCAC (((.(((....))).))), which folding enthalpy [1] is on record?
**A.** -24.1 kcal/mol

**Q.** And the Tm [2]?
**A.** 34.6 °C

**Q.** For GCAGTGCGAAAGCGTTGC (((..((....))..))), which folding enthalpy [1] is on record?
**A.** -17.7 kcal/mol

**Q.** And the Tm [2]?
**A.** 56.2 °C

**Q.** With GTCCTGGCGAAAGCCGAC (((..(((....)))))) as the sequence, how does the folding enthalpy [1] read?
**A.** -9.43 kcal/mol

**Q.** And the Tm [2]?
**A.** 32.9 °C

**Q.** With GATCGTAGGAACGATC ((((((....)))))) as the sequence, how does the folding enthalpy [1] read?
**A.** -30.9 kcal/mol

**Q.** What about the Tm [2] of the same sequence?
**A.** 52.4 °C

**Q.** Which results are given for GTCGCTCGAAAGAGTGAC (((.(((....))).)))?
**A.** folding enthalpy [1]: -43.3 kcal/mol; Tm [2]: 62.6 °C

**Q.** For GCTCGAGGAAACTTGGGC ((.(.((....)).).)), which folding enthalpy [1] is on record?
**A.** -19.4 kcal/mol

**Q.** What about the Tm [2] of the same sequence?
**A.** 37.4 °C

**Q.** Which results are given for GCTGCGCGAAAGCCCTGC ((.(.((....)).).))?
**A.** folding enthalpy [1]: -17.3 kcal/mol; Tm [2]: 38.5 °C

**Q.** Which results are given for GATCGCTGACGCGATC ((((((....))))))?
**A.** folding enthalpy [1]: -36.5 kcal/mol; Tm [2]: 66.7 °C

**Q.** Which results are given for GTTATACGAAAGTAGAAC (((.(((....))).)))?
**A.** folding enthalpy [1]: -29.9 kcal/mol; Tm [2]: 45.1 °C

**Q.** With GTGAGAGGAAACTTTCAC ((((.((....)).)))) as the sequence, how does the folding enthalpy [1] read?
**A.** -23.8 kcal/mol

**Q.** And the Tm [2]?
**A.** 35.1 °C

**Q.** Which folding enthalpy [1] does the source give for GATCTGTTCTCAGATC ((((((....)))))) here?
**A.** -41.3 kcal/mol

**Q.** And the Tm [2]?
**A.** 51.5 °C

**Q.** For GTGAGCGAAAGCTGCCAC ((((((....)))..))), which folding enthalpy [1] is on record?
**A.** -8.52 kcal/mol

**Q.** And the Tm [2]?
**A.** 37.6 °C

**Q.** Which folding enthalpy [1] does the source give for GAAAGGCGAAAGCCGTTC (((.(((....))).))) here?
**A.** -11.9 kcal/mol

**Q.** What about the Tm [2] of the same sequence?
**A.** 46.7 °C

**Q.** Which results are given for GCGTAGCGAAAGCTCGC (((.(((....))))))?
**A.** folding enthalpy [1]: -16.4 kcal/mol; Tm [2]: 63.3 °C

**Q.** For GCCTCCGAAAGGATCGGC ((((((....)))..))), which folding enthalpy [1] is on record?
**A.** -24.2 kcal/mol

**Q.** And the Tm [2]?
**A.** 45.3 °C

**Q.** Which results are given for CGGCCGGAAACGGTGCCG ((((((....)))..)))?
**A.** folding enthalpy [1]: -35.8 kcal/mol; Tm [2]: 51.9 °C

**Q.** For GATCCTCTTGAGGATC ((((((....)))))), which folding enthalpy [1] is on record?
**A.** -41 kcal/mol

**Q.** And the Tm [2]?
**A.** 61.3 °C

**Q.** With GGTTCCGGAAACGGAGCC ((.((((....)))).)) as the sequence, how does the folding enthalpy [1] read?
**A.** -41.6 kcal/mol

**Q.** And the Tm [2]?
**A.** 58.4 °C

**Q.** Which results are given for GATCCGGAGGCGGATC ((((((....))))))?
**A.** folding enthalpy [1]: -33.4 kcal/mol; Tm [2]: 57.8 °C

**Q.** Which results are given for GTTGCGGGAAACTGCAGC (.(((.(....).))).)?
**A.** folding enthalpy [1]: -15.8 kcal/mol; Tm [2]: 45 °C

**Q.** What does the source list for GTTAATGGAAACATTGAC ((.((((....)))).))?
**A.** folding enthalpy [1]: -26.1 kcal/mol; Tm [2]: 37.3 °C

**Q.** Which folding enthalpy [1] does the source give for GCGACCCCTCGC ((((....)))) here?
**A.** -23.4 kcal/mol

**Q.** What about the Tm [2] of the same sequence?
**A.** 50.1 °C

**Q.** Which folding enthalpy [1] does the source give for GGAACCGAAAGGTTTCC ((((((....))).))) here?
**A.** -18.5 kcal/mol

**Q.** What about the Tm [2] of the same sequence?
**A.** 53.8 °C

**Q.** Which folding enthalpy [1] does the source give for GTATTCGAAAGAATTAC ((((((....))).))) here?
**A.** -13 kcal/mol

**Q.** What about the Tm [2] of the same sequence?
**A.** 31.4 °C

**Q.** Which folding enthalpy [1] does the source give for GGACTGGAAACAGTCC ((((((....)))))) here?
**A.** -30.2 kcal/mol

**Q.** What about the Tm [2] of the same sequence?
**A.** 59.8 °C

**Q.** Which folding enthalpy [1] does the source give for GTCATCGAAAGATAAGAC ((((((....)))..))) here?
**A.** -21 kcal/mol

**Q.** What about the Tm [2] of the same sequence?
**A.** 31.6 °C

**Q.** Which folding enthalpy [1] does the source give for GGCAGTCGAAAGACGGCC (((.(((....))).))) here?
**A.** -36.4 kcal/mol

**Q.** And the Tm [2]?
**A.** 67.8 °C

**Q.** Which folding enthalpy [1] does the source give for GGGATCGAAAGATGGCCC ((((((....)))..))) here?
**A.** -13.8 kcal/mol

**Q.** What about the Tm [2] of the same sequence?
**A.** 33.5 °C

**Q.** For GCGCGAGGAAACTCACGC (((.(((....))).))), which folding enthalpy [1] is on record?
**A.** -38.2 kcal/mol

**Q.** And the Tm [2]?
**A.** 53.8 °C

**Q.** Which results are given for GAAGGACGAAAGTCGTTC (((.(((....))).)))?
**A.** folding enthalpy [1]: -37.1 kcal/mol; Tm [2]: 51.9 °C

**Q.** Which results are given for GGTAGCGAAAGCTGAACC ((((((....)))..)))?
**A.** folding enthalpy [1]: -17.6 kcal/mol; Tm [2]: 38.2 °C

**Q.** Which folding enthalpy [1] does the source give for GCAAACGAAAGTTCGTGC ((((((....)))..))) here?
**A.** -17.3 kcal/mol

**Q.** And the Tm [2]?
**A.** 35.6 °C

**Q.** For TGTAGGAAACTACA (((((....))))), which folding enthalpy [1] is on record?
**A.** -16.9 kcal/mol

**Q.** What about the Tm [2] of the same sequence?
**A.** 36.9 °C

**Q.** With GAAATCCGAAAGGATTC (((.(((....)))))) as the sequence, how does the folding enthalpy [1] read?
**A.** -11.2 kcal/mol

**Q.** And the Tm [2]?
**A.** 46.4 °C

**Q.** For GGTCCCGAAAGGGACACC ((((((....)))..))), which folding enthalpy [1] is on record?
**A.** -8.21 kcal/mol

**Q.** And the Tm [2]?
**A.** 54.5 °C

**Q.** Which results are given for GACACAGGAAACTGTATC ((.((((....)))).))?
**A.** folding enthalpy [1]: -14.1 kcal/mol; Tm [2]: 28.3 °C

**Q.** Which results are given for GCAGGCGAAAGCCATTGC ((((((....)))..)))?
**A.** folding enthalpy [1]: -13.2 kcal/mol; Tm [2]: 42.7 °C

**Q.** With GATCATATTTATGATC ((((((....)))))) as the sequence, how does the folding enthalpy [1] read?
**A.** -41.2 kcal/mol

**Q.** And the Tm [2]?
**A.** 50.3 °C

**Q.** For GGGTCAGGAAACTGACTC (.(((((....))))).), which folding enthalpy [1] is on record?
**A.** -30.7 kcal/mol

**Q.** And the Tm [2]?
**A.** 51.8 °C

**Q.** With GCAATCGGAAACGACTGC (((.(((....))).))) as the sequence, how does the folding enthalpy [1] read?
**A.** -28.9 kcal/mol

**Q.** What about the Tm [2] of the same sequence?
**A.** 45.1 °C

**Q.** Which folding enthalpy [1] does the source give for GTGGGCGGAAACGCTCGC (.(.(((....))).).) here?
**A.** -21.3 kcal/mol

**Q.** And the Tm [2]?
**A.** 49.9 °C

**Q.** With GTAATGCGAAAGCATAC (((.(((....)))))) as the sequence, how does the folding enthalpy [1] read?
**A.** -13.3 kcal/mol

**Q.** And the Tm [2]?
**A.** 46 °C

**Q.** With GTCGCCGCGAAAGCGGAC (((..(((....)))))) as the sequence, how does the folding enthalpy [1] read?
**A.** -6.08 kcal/mol

**Q.** What about the Tm [2] of the same sequence?
**A.** 32.8 °C
